# Results taken from ChEMBL document CHEMBL3612047, “Synthesis, antiproliferative activity and possible mechanism of action of novel 2-acetamidobenzamides bearing the 2-phenoxy functionality” (Bioorg Med Chem, 2015).
# Active and inactive are the calls of the source. No cut-off for these calls is given here.
# How the values were obtained:
# [1] = system: U-251; test: Growth inhibition of human U251 cells by NCI standard protocol based method; assay type: functional
# Method in brief: (§1)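 NCI 60-cell-line screen, standard NCI protocol. Single high dose of 10⁻⁵ M first, then a 5-dose assay across the full panel. Reported as GI₅₀, TGI and LC₅₀, the molar concentrations giving 50% net growth inhibition, total growth inhibition and 50% net cell death. Where an effect was not reached, the highest tested concentration was used.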
# [2] = system: SW-620; test: Growth inhibition of human SW620 cells by NCI standard protocol based method; assay type: functional; method in brief: as §1
# [3] = system: UO-31; test: Growth inhibition of human UO31 cells by NCI standard protocol based method; assay type: functional; method in brief: as §1
# [4] = Growth inhibition of human HCC2998 cells by NCI standard protocol based method; assay type: functional; conditions: HCC 2998
# Method in brief: (§2)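 NCI full 60-cell-line panel, 5-dose assay to the NCI standard protocol. GI₅₀ is the molar concentration inhibiting 50% net cell growth. Mean graph midpoint is averaged over all lines; where the effect is not reached, the highest tested concentration is used.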
# [5] = system: OVCAR-3; test: Growth inhibition of human OVCAR3 cells by NCI standard protocol based method; assay type: functional; method in brief: as §2
# [6] = system: HL-60(TB); test: Growth inhibition of human HL-60(TB) cells by NCI standard protocol based method; assay type: functional
# Method in brief: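 Tested in the NCI 60-cell-line screen under its standard protocol. A single-dose prescreen was run at 10⁻⁵ M, then a five-dose assay. GI50 is the molar concentration that inhibits net cell growth by 50%.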
# [7] = Growth inhibition of human SF539 cells by NCI standard protocol based method; assay type: functional; conditions: SF-539; method in brief: as §2
# [8] = Growth inhibition of human MOLT4 cells by NCI standard protocol based method; assay type: functional; conditions: MOLT-4; method in brief: as §2
# [9] = system: MDA-MB-468; test: Growth inhibition of human MDA-MB-468 cells by NCI standard protocol based method; assay type: functional; method in brief: as §2
# [10] = system: CCRF-CEM; test: Growth inhibition of human CCRF-CEM cells by NCI standard protocol based method; assay type: functional; method in brief: as §2
# [11] = system: HOP-62; test: Growth inhibition of human HOP62 cells by NCI standard protocol based method; assay type: functional; method in brief: as §2
# [12] = system: SK-OV-3; test: Growth inhibition of human SKOV3 cells by NCI standard protocol based method; assay type: functional; method in brief: as §1
# [13] = system: MDA-MB-435; test: Growth inhibition of human MDA-MB-435 cells by NCI standard protocol based method; assay type: functional; method in brief: as §2
# [14] = system: CAKI-1; test: Growth inhibition of human CAKI-1 cells by NCI standard protocol based method; assay type: functional; method in brief: as §2
# [15] = system: ACHN; test: Growth inhibition of human ACHN cells by NCI standard protocol based method; assay type: functional; method in brief: as §2
# [16] = Growth inhibition of human LOXIMVI cells by NCI standard protocol based method; assay type: functional; conditions: LOX IMVI; method in brief: as §2
# [17] = system: OVCAR-5; test: Growth inhibition of human OVCAR5 cells by NCI standard protocol based method; assay type: functional; method in brief: as §2
# [18] = Growth inhibition of human NCI60 cells assessed as cell growth level at 10 uM by NCI standard protocol based method; assay type: functional; design: scale not given: the % may be the effect or the level left
# Method in brief: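 NCI 60-cell-line screen (leukemia, lung, colon, melanoma, renal, ovarian, brain, breast, prostate) run to the NCI standard protocol. Single high dose of 10⁻⁵ M, read as growth percent. Mean graph midpoint is the arithmetic mean over all lines tested.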
# [19] = system: SR; test: Growth inhibition of human SR cells by NCI standard protocol based method; assay type: functional; method in brief: as §1
# [20] = molecular target: Tubulin (Homo sapiens) (UniProt P68371+Q9H4B7+P0DPH7+P68366+Q13509+Q71U36+P04350+Q3ZCM7+P07437+P68363+Q9BQE3+Q6PEY2+Q13885+Q9BVA1+Q9BUF5); test: Inhibition of colchicine binding to tubulin (unknown origin); assay type: protein-complex assay
# [21] = system: K562; test: Selectivity index, ratio of IC50 for human HuDe cells to IC50 human K562 cells
# Method in brief: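 Index taken as the ratio of HuDe to K562 IC₅₀. For K562: about 2 × 10⁵ cells/mL, compounds added at graded concentrations, viable count by trypan blue exclusion with a hemocytometer after 24 h. For HuDe primary epidermal cells: 2 × 10⁴ cells/mL, drugs or 0.1% DMSO added 24 h after seeding, MTT read at 570 nm (690 nm blank) after 72 h.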
# [22] = system: NCI-H522; test: Growth inhibition of human NCI-H522 cells by NCI standard protocol based method; assay type: functional; method in brief: as §2
# [23] = Growth inhibition of human SF295 cells by NCI standard protocol based method; assay type: functional; conditions: SF-295; method in brief: as §2
# [24] = Cytotoxicity against human HuDe cells incubated for 72 hrs by MTT assay; assay type: cell-based
# Method in brief: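 HuDe primary culture from human epidermis, seeded at 2 × 10⁴ cells/mL. Test drugs at different concentrations, or 0.1% DMSO, added 24 h after seeding, with 72 h exposure. MTT (5 mg/mL in PBS) then applied for 3 h at 37 °C. Formazan solubilized with isopropanol/triton X-100/HCl and read at 570 nm with 690 nm blank.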
# [25] = system: NCI-H23; test: Growth inhibition of human NCI-H23 cells by NCI standard protocol based method; assay type: functional; method in brief: as §2
# [26] = Growth inhibition of human Hs578T cells by NCI standard protocol based method; assay type: functional; conditions: Hs-578T; method in brief: as §2
# [27] = system: A498; test: Growth inhibition of human A498 cells by NCI standard protocol based method; assay type: functional; method in brief: as §2
# [28] = Growth inhibition of human RPMI8226 cells by NCI standard protocol based method; assay type: functional; conditions: RPMI-8226; method in brief: as §2
# [29] = system: T47D; test: Growth inhibition of human T47D cells by NCI standard protocol based method; assay type: functional; method in brief: as §1
# [30] = system: 786-0; test: Growth inhibition of human 786-0 cells by NCI standard protocol based method; assay type: functional; method in brief: as §2
# [31] = system: SF-268; test: Growth inhibition of human SF268 cells by NCI standard protocol based method; assay type: functional; method in brief: as §2
# [32] = system: K562; test: Growth inhibition of human K562 cells by NCI standard protocol based method; assay type: functional; method in brief: as §2
# [33] = system: NCI-H322M; test: Growth inhibition of human NCI-H322M cells by NCI standard protocol based method; assay type: functional; method in brief: as §2
# [34] = system: NCI/ADR-RES; test: Growth inhibition of human NCI/ADR-RES cells by NCI standard protocol based method; assay type: functional; method in brief: as §2
# [35] = system: SNB-19; test: Growth inhibition of human SNB19 cells by NCI standard protocol based method; assay type: functional; method in brief: as §1
# [36] = system: SN12C; test: Growth inhibition of human SN12C cells by NCI standard protocol based method; assay type: functional; method in brief: as §1
# [37] = system: DU-145; test: Growth inhibition of human DU145 cells by NCI standard protocol based method; assay type: functional; method in brief: as §2
# [38] = system: M14; test: Growth inhibition of human M14 cells by NCI standard protocol based method; assay type: functional; method in brief: as §2
# [39] = system: MDA-MB-231; test: Growth inhibition of human MDA-MB-231 cells by NCI standard protocol based method; assay type: functional; method in brief: as §2
# [40] = system: UACC-62; test: Growth inhibition of human UACC62 cells by NCI standard protocol based method; assay type: functional; method in brief: as §1
# [41] = system: UACC-257; test: Growth inhibition of human UACC257 cells by NCI standard protocol based method; assay type: functional; method in brief: as §1
smiles,measurement,setting,value
COc1cc(NC(=O)COc2ccccc2)c(C(N)=O)cc1OC,GI50,[1],0.777 µM
same,GI50,[2],0.646 µM
same,GI50,[3],13.5 µM
same,GI50,[4],3.33 µM
same,GI50,[5],0.472 µM
same,GI50,[6],0.293 µM
same,GI50,[7],0.563 µM
same,GI50,[8],2.91 µM
same,GI50,[9],0.848 µM
same,GI50,[10],0.562 µM
same,GI50,[11],1.75 µM
same,GI50,[12],3.58 µM
same,GI50,[13],0.614 µM
same,GI50,[14],3.8 µM
same,GI50,[15],8.12 µM
same,GI50,[16],1.81 µM
same,GI50,[17],15 µM
same,Activity,[18],27.38%
same,GI50,[19],0.515 µM
same,inhibition,[20],inactive
same,Ratio IC50,[21],280.52
same,GI50,[22],0.41 µM
same,GI50,[23],0.93 µM
same,IC50,[24],163 µM
same,GI50,[25],1.32 µM
same,GI50,[26],0.771 µM
same,GI50,[27],2.77 µM
same,GI50,[28],2.27 µM
same,GI50,[29],3.46 µM
same,GI50,[30],7.32 µM
same,GI50,[31],6.77 µM
same,GI50,[32],0.31 µM
same,GI50,[33],5.77 µM
same,GI50,[34],0.487 µM
same,GI50,[35],3.31 µM
same,GI50,[36],3.12 µM
same,GI50,[37],0.914 µM
same,GI50,[38],4 µM
same,GI50,[39],2.39 µM
same,GI50,[40],2.52 µM
same,GI50,[41],> 100 µM
NC(=O)c1cc(Cl)ccc1NC(=O)COc1ccccc1,GI50,[1],2.34 µM
same,GI50,[2],2.58 µM
same,GI50,[3],17.5 µM
same,GI50,[4],12.1 µM
same,GI50,[5],2.3 µM
same,GI50,[6],3.29 µM
same,GI50,[7],1.8 µM
same,GI50,[8],8.14 µM
same,GI50,[9],1.74 µM
same,GI50,[10],3.07 µM
same,GI50,[11],5.88 µM
same,GI50,[12],8.15 µM
same,GI50,[13],0.356 µM
same,GI50,[14],4.18 µM
same,GI50,[15],10.7 µM
same,GI50,[16],8.33 µM
same,GI50,[17],3.86 µM
same,Activity,[18],46.4%
same,GI50,[19],0.777 µM
same,inhibition,[20],inactive
same,Ratio IC50,[21],621.38
same,GI50,[22],3.78 µM
same,GI50,[23],1.96 µM
same,IC50,[24],808 µM
same,GI50,[25],5.9 µM
same,GI50,[26],4.65 µM
same,GI50,[27],1.41 µM
same,GI50,[28],4.33 µM
same,GI50,[29],6.87 µM
same,GI50,[30],9.54 µM
same,GI50,[31],9.89 µM
same,GI50,[32],0.854 µM
same,GI50,[33],7.09 µM
same,GI50,[34],1.43 µM
same,GI50,[35],11.7 µM
same,GI50,[36],17 µM
same,GI50,[37],6.01 µM
same,GI50,[38],2.21 µM
same,GI50,[39],9.01 µM
same,GI50,[40],5.42 µM
